Experimental data as given in ChEMBL document CHEMBL3352280, “Modulation of cAMP-specific PDE without emetogenic activity: new sulfide-like PDE7 inhibitors” (J Med Chem, 2014).
Activity calls are given as the source filed them. The calls are words filed in the database; no cut-off is given here.

Legend:
[1] = biological target: Dual specificity calcium/calmodulin-dependent 3',5'-cyclic nucleotide phosphodiesterase 1A (Homo sapiens) (UniProt P54750); assay: Inhibition of human recombinant PDE1A assessed at 10 uM after 60 mins by IMAP fluorescence polarization assay
Sequence of Dual specificity calcium/calmodulin-dependent 3',5'-cyclic nucleotide phosphodiesterase 1A (Homo sapiens) (P54750 whole entry): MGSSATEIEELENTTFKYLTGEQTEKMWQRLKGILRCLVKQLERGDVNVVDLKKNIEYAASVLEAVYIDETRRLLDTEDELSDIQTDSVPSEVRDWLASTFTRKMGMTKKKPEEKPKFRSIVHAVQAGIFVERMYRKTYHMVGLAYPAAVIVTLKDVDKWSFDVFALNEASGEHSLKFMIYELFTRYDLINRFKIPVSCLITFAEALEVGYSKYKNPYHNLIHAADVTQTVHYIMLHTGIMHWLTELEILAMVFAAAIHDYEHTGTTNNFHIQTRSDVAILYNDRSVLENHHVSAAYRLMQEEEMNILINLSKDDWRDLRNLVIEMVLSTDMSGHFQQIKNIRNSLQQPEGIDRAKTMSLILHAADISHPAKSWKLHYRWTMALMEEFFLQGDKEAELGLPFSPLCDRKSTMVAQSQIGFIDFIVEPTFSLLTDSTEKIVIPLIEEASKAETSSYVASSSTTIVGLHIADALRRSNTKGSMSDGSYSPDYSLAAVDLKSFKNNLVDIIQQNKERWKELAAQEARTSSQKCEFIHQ
How it was run: (§1)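 Fluorescence polarization IMAP assay. PDE1 at 2 U and PDE9 at 0.05 U, incubated with 1 nM fluorescein-cAMP (or fluorescein-cGMP for PDE5) plus inhibitor for 60 min at ambient temperature. Stopped with IMAP binding reagent, stood 1 h, FP ratio read. IC50 from a sigmoidal fit of FP versus log concentration. Means ± SD of two experiments with duplicates.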

Astrocyte [2] = assay: Inhibition of LPS-induced NO production in rat astrocytes treated for 1 hr at 10 uM before LPS challenge measured after 24 hrs by Griess assay; format: functional, cell-based
How it was run: (§2)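 After 2 days, cells were pretreated with compound (10 μM), then LPS (10 μg/mL) was added for 24 h. Nitrite in the supernatant was measured by Griess reagent (15 min, room temperature, absorbance 492/540 nm). Mean ± SD of three experiments.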

[3] = biological target: High affinity cAMP-specific and IBMX-insensitive 3',5'-cyclic phosphodiesterase 8A (Homo sapiens) (UniProt O60658); assay: Inhibition of PDE8A (unknown origin) at 10 uM
Sequence of High affinity cAMP-specific and IBMX-insensitive 3',5'-cyclic phosphodiesterase 8A (Homo sapiens) (O60658 whole entry): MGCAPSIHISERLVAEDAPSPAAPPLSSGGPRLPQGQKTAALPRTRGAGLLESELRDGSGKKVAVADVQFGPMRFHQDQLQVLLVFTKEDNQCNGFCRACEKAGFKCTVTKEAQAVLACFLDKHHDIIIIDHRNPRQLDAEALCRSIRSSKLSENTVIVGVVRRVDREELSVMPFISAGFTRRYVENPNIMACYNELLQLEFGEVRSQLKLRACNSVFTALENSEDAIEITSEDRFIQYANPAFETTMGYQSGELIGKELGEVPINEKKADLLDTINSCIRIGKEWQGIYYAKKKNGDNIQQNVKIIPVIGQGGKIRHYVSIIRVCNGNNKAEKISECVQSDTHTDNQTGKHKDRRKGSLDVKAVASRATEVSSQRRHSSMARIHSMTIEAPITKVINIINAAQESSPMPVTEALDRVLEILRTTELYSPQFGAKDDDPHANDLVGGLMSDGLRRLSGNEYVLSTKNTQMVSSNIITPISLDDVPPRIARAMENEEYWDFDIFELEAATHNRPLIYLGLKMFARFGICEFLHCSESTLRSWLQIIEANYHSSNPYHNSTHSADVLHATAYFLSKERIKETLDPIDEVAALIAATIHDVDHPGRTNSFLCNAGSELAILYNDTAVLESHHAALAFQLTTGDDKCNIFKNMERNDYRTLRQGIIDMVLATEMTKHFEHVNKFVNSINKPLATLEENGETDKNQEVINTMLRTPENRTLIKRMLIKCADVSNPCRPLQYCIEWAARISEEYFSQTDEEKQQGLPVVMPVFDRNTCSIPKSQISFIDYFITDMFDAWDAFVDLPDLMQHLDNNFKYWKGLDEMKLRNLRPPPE
How it was run: (§3)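 Scintillation proximity assay with human recombinant enzyme: PDE7A1 0.02 U, PDE3A 0.02 U, PDE7B 0.5 U, PDE8A 0.5 U. Enzyme incubated with 5 nCi [3H]cAMP and inhibitor in kit buffer for 20 min at 30 °C. SPA beads added and shaken 1 h at room temperature, settled 30 min, radioactivity counted.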

Microglia = assay: Inhibition of LPS-induced NO production in rat microglia treated for 1 hr at 10 uM before LPS challenge measured after 24 hrs by Griess assay; format: functional; how it was run: as §2
[4] = biological target: cAMP and cAMP-inhibited cGMP 3',5'-cyclic phosphodiesterase 10A (Homo sapiens) (UniProt Q9Y233); assay: Inhibition of human recombinant PDE10A assessed at 10 uM after 20 mins by scintillation proximity assay
[5] = biological target: T1, 3',5'-cyclic-AMP phosphodiesterase 4D (Homo sapiens, UniProt Q08499); assay: Inhibition of human recombinant PDE4D3 assessed at 10 uM after 60 mins by IMAP fluorescence polarization assay
T1 sequence (Q08499 whole entry): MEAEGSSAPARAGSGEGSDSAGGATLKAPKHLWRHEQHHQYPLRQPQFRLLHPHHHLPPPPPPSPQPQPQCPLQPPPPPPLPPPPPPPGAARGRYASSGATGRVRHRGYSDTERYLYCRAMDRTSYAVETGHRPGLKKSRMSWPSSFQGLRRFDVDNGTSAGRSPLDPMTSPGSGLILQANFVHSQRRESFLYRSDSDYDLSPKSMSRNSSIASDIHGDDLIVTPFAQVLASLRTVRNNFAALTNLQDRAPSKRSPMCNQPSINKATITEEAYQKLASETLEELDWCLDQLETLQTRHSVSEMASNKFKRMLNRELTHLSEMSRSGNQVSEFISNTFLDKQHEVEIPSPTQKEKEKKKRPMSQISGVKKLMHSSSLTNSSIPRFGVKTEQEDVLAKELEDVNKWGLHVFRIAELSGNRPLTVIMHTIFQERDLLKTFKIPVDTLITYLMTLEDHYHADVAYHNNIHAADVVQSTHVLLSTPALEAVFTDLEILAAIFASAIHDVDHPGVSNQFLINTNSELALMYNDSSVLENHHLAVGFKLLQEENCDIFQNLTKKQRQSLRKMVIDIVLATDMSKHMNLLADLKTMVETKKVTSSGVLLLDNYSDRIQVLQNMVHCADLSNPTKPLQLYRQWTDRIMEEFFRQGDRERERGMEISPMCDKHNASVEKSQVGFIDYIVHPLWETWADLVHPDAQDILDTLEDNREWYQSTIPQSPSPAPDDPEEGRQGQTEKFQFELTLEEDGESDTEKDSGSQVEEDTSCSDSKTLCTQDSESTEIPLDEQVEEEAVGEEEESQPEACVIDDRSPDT

[6] = biological target: T2, 3',5'-cyclic-AMP phosphodiesterase 4B (Homo sapiens, UniProt Q07343); assay: Inhibition of human recombinant PDE4B2 assessed after 60 mins by IMAP fluorescence polarization assay
T2 sequence (Q07343 whole entry): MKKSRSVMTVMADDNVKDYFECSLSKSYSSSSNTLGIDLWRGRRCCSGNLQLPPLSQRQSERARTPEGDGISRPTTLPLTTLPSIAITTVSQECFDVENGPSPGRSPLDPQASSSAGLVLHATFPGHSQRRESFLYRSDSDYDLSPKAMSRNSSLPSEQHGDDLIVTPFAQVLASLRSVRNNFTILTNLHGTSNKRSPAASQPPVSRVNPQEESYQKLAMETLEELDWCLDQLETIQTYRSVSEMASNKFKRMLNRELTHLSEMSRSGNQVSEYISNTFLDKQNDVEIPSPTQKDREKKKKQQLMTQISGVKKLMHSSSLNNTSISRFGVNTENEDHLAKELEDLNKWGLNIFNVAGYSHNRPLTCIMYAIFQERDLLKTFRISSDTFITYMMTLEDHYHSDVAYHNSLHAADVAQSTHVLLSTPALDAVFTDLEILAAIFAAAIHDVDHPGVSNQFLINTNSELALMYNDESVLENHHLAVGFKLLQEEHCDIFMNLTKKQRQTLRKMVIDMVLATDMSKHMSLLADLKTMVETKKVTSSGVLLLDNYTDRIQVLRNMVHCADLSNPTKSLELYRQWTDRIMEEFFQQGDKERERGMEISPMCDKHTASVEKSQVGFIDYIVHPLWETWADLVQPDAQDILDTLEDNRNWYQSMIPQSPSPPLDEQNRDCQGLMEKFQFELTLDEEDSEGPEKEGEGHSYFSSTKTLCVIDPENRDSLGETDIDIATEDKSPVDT

[7] = biological target: T2, 3',5'-cyclic-AMP phosphodiesterase 4B; assay: Inhibition of human recombinant PDE4B2 assessed at 10 uM after 60 mins by IMAP fluorescence polarization assay
[8] = biological target: T3, High affinity 3',5'-cyclic-AMP phosphodiesterase 7A (Homo sapiens, UniProt Q13946); assay: Inhibition of human recombinant PDE7A1 assessed as inhibition of hydrolysis of [3H]cAMP at 10 uM after 20 mins by scintillation proximity assay; how it was run: as §3
T3 sequence (Q13946 whole entry): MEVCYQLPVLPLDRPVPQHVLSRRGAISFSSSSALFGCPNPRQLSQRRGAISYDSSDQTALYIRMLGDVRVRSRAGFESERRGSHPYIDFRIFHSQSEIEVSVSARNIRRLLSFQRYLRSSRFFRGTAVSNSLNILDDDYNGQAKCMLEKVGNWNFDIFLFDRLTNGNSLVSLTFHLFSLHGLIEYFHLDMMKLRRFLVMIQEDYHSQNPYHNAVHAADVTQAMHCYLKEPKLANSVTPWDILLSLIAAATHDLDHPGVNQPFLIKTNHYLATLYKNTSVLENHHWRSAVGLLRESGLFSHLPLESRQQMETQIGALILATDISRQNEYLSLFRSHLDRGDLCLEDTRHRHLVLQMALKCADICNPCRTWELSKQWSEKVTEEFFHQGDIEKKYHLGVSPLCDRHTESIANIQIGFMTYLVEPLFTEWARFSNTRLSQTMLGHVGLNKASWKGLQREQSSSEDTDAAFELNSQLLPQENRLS

Phosphodiesterase 7 = Phosphodiesterase 7 (Homo sapiens, UniProt Q13946+Q9NP56); assay: Inhibition of PDE7 in human SH-SY5Y cells assessed as increase in CREB phosphorylation at 10 uM by Western blot analysis
Sequence of Phosphodiesterase 7 (Q13946 whole entry, looked up): as the sequence (Q13946 whole entry) above
Sequence of Phosphodiesterase 7 (Q9NP56 whole entry, looked up): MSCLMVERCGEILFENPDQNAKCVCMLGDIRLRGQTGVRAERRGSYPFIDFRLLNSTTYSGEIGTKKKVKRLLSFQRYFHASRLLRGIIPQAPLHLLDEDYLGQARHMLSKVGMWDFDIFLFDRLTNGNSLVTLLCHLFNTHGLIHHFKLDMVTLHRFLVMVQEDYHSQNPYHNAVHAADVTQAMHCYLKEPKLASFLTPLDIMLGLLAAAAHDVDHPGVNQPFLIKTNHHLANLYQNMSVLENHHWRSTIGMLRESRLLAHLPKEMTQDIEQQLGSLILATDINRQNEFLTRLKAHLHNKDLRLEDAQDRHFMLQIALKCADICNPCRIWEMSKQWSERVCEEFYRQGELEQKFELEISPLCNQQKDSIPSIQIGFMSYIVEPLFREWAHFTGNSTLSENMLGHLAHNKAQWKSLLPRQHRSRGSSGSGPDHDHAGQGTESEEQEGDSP

SH-SY5Y [9] = assay: Cytoprotective activity against 6-OHDA-induced death of human SH-SY5Y cells pretreated for 1 hr at 10 uM measured 16 hrs post 6-OHDA challenge by MTT assay; format: functional, cell-based
How it was run: (§4)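 Human neuroblastoma SH-SY5Y grown in F12/EMEM with 2 mM glutamine, 1% nonessential amino acids and 15% FBS at 37 °C, 5% CO2. Semiconfluent cells pretreated 1 h with compound, then 6-OHDA (35 μM) added for 16 h. Viability by MTT (0.5 mg/mL, 4 h), SDS/HCl solubilisation, absorbance 595 nm. Mean ± SD of three experiments.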

[10] = biological target: T4, 3',5'-cyclic-AMP phosphodiesterase 7B (Homo sapiens, UniProt Q9NP56); assay: Inhibition of human recombinant PDE7B assessed as inhibition of hydrolysis of [3H]cAMP at 10 uM after 20 mins by scintillation proximity assay; how it was run: as §3
T4 sequence (Q9NP56 whole entry): as the sequence (Q9NP56 whole entry, looked up) above

[11] = biological target: cGMP-inhibited 3',5'-cyclic phosphodiesterase 3A (Homo sapiens) (UniProt Q14432); assay: Inhibition of human recombinant PDE3A assessed as inhibition of hydrolysis of [3H]cAMP at 10 uM after 20 mins by scintillation proximity assay; how it was run: as §3
Sequence of cGMP-inhibited 3',5'-cyclic phosphodiesterase 3A (Homo sapiens) (Q14432 whole entry): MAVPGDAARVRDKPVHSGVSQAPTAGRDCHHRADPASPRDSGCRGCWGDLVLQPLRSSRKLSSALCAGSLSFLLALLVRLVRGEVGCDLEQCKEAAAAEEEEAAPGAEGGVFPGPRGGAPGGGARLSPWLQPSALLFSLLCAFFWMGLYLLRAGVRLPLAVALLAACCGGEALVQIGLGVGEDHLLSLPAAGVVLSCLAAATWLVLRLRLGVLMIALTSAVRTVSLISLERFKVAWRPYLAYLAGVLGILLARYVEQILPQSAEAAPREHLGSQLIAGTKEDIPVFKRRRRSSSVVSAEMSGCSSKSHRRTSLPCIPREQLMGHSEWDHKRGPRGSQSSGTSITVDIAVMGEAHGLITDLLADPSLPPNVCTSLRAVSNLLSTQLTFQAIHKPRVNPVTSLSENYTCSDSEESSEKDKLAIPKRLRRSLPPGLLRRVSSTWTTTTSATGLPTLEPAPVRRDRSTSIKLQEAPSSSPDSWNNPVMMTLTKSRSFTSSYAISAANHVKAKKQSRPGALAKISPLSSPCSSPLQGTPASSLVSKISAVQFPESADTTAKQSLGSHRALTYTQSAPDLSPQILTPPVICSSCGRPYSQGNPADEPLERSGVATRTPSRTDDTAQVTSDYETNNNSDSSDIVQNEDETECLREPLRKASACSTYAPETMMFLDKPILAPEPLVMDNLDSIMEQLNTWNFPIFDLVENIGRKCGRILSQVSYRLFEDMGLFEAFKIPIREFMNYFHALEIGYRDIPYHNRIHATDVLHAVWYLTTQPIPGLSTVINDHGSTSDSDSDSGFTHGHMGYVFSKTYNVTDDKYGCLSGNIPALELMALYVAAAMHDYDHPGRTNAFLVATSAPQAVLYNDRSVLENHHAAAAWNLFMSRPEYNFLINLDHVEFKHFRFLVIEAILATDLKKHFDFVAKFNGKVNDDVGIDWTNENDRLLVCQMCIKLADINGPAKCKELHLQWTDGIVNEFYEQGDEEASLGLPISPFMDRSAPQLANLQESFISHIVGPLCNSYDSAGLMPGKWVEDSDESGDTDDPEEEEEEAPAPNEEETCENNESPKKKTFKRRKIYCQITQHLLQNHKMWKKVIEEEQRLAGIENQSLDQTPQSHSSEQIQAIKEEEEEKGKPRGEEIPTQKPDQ

[12] = biological target: cGMP-specific 3',5'-cyclic phosphodiesterase (Homo sapiens) (UniProt O76074); assay: Inhibition of human recombinant PDE5A assessed at 10 uM after 60 mins by IMAP fluorescence polarization assay; how it was run: as §1
[13] = biological target: T1, 3',5'-cyclic-AMP phosphodiesterase 4D; assay: Inhibition of human recombinant PDE4D3 assessed after 60 mins by IMAP fluorescence polarization assay
[14] = biological target: High affinity cGMP-specific 3',5'-cyclic phosphodiesterase 9A (Homo sapiens) (UniProt O76083); assay: Inhibition of human recombinant PDE9A assessed at 10 uM after 60 mins by IMAP fluorescence polarization assay; how it was run: as §1
[15] = biological target: T3, High affinity 3',5'-cyclic-AMP phosphodiesterase 7A; assay: Inhibition of human recombinant PDE7A1 assessed as inhibition of hydrolysis of [3H]cAMP after 20 mins by scintillation proximity assay; how it was run: as §3
[16] = biological target: T4, 3',5'-cyclic-AMP phosphodiesterase 7B; assay: Inhibition of human recombinant PDE7B assessed as inhibition of hydrolysis of [3H]cAMP after 20 mins by scintillation proximity assay; how it was run: as §3
Mus musculus [17] = assay: Emetogenic potential in surrogate emesis CD1 mouse model assessed as effect on xyclacine/ketamine-induced loss of righting reflex at 1 mg/kg, sc; format: ADME, organism-based; design: dose 1 mg/kg, route subcutaneous; settings: in vivo
How it was run: (§5)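 Male CD1 mice (25–30 g) anesthetized ip with xylazine 10 mg/kg plus ketamine 100 mg/kg. Test agent or vehicle given sc 15 min later in 60% PEG/saline (0.1 mL/10 g). Duration of anesthesia is timed to return of righting reflex. Mean ± SEM, n = 10–19 per group, ANOVA with Dunnett post hoc test.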

Mus musculus [18] = assay: Emetogenic potential in surrogate emesis CD1 mouse model assessed as effect on xyclacine/ketamine-induced loss of righting reflex at 1 mg/kg, sc; settings: in vivo
Astrocyte [19] = assay: Inhibition of LPS-induced NO production in rat astrocytes; format: functional, cell-based
SH-SY5Y [20] = assay: Cytoprotective activity against 6-OHDA-induced death of human SH-SY5Y cells pretreated for 1 hr at 30 uM measured 16 hrs post 6-OHDA challenge by MTT assay; format: functional, cell-based; settings: 10 uM, in the assay text read “10 uM” for “30 uM”; how it was run: as §4
Mus musculus [21] = assay: Emetogenic potential in surrogate emesis CD1 mouse model assessed as effect on xyclacine/ketamine-induced loss of righting reflex at 2.5 to 10 mg/kg, sc; format: ADME, organism-based; design: dose 2.5-10 mg/kg, route subcutaneous; settings: in vivo; how it was run: as §5
Mus musculus [22] = assay: Emetogenic potential in surrogate emesis CD1 mouse model assessed as effect on xyclacine/ketamine-induced loss of righting reflex at 5 mg/kg, sc; format: ADME, organism-based; design: dose 5 mg/kg, route subcutaneous; settings: in vivo; how it was run: as §5

Compound	inhibition [1] [%]	inhibition [3] [%]	inhibition [4] [%]	inhibition [5] [%]	inhibition [7] [%]	inhibition [8] [%]	Activity (Phosphodiesterase 7)	inhibition [10] [%]	inhibition [11] [%]	inhibition [12] [%]	inhibition [14] [%]	IC50 [15] [nM]	IC50 [16] [nM]	inhibition (Astrocyte [2])	inhibition (Microglia)	Activity (SH-SY5Y [9])	Activity (Mus musculus [17])	further results
COc1ccc(C2CNC(=O)C2)cc1OC1CCCC1 (configuration not stated) [ROLIPRAM]	–	–	–	–	–	3.1	–	–	9.42	–	–	–	–	–	–	–	Toxic	Activity (Mus musculus [18]): Toxic
Nc1ccc(Sc2ccc(Cl)cc2[N+](=O)[O-])cc1	36	1.2	57.5	7	4	81	inactive	82	37	28	7	370	3000	Active	Active	Active	–	Activity (SH-SY5Y [20]): Active; Activity (Mus musculus [21]): Non-toxic
O=C(Nc1c(Cl)cncc1Cl)c1ccc(OC(F)F)c(OCC2CC2)c1 [ROFLUMILAST]	–	–	–	–	–	–	–	–	–	–	–	–	–	–	–	–	Toxic	Activity (Mus musculus [22]): Toxic

Continued, in another order:

inhibition [1] [%]	inhibition [3] [%]	inhibition [4] [%]	inhibition [5] [%]	inhibition [7] [%]	inhibition [8] [%]	Activity (Phosphodiesterase 7)	inhibition [10] [%]	inhibition [11] [%]	inhibition [12] [%]	inhibition [14] [%]	IC50 [15] [nM]	IC50 [16] [nM]	Compound	inhibition (Astrocyte [2])	inhibition (Microglia)	Activity (SH-SY5Y [9])	Activity (Mus musculus [17])	further results
39	2.4	29.4	65	69	85	inactive	94	27	21	1	180	600	O=[N+]([O-])c1ccc(Sc2ccncc2)c(Cl)c1	Active	Active	Active	–	IC50 [6]: 6600 nM; IC50 [13]: 7300 nM
–	–	–	24	35	69	–	39	44	–	–	1290	–	O=[N+]([O-])c1ccc(Sc2ccccn2)c(Cl)c1	Active	Active	Active	–	inhibition (Astrocyte [19]): Active
